This is an account of results in PubChem BioAssay AID720543 (The Scripps Research Institute Molecular Screening Center, 2013).

The campaign covered roughly 370,000 compounds. About 2,000 (0.54%) were called active. Shown is part of a subset that was picked to be rich in actives. Values without a mark were called inactive.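 How the source made its calls: active means inhibition exceeding the mean over every tested compound plus 3 SD (cut at about 30% in these data); inactive means the rest.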

(Lyso)-N-acylphosphatidylethanolamine lipase (Mus musculus), sequence (Q8VD66 whole entry, looked up): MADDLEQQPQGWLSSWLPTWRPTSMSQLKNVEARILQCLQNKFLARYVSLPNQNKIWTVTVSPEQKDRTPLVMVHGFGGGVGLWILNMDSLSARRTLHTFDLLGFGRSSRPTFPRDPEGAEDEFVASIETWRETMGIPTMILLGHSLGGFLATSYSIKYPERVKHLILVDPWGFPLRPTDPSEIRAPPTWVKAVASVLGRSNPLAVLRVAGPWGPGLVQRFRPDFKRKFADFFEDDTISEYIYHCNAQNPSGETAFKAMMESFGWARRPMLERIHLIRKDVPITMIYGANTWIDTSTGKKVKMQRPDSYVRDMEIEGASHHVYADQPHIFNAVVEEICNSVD

This test addresses (Lyso)-N-acylphosphatidylethanolamine lipase (Mus musculus) (UniProt Q8VD66). Description: mouse ABHD4 hydrolase activity blockers – biochemical, fluorescence polarization, primary screen (AID 720543).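 Further: 0% = plate median of compound wells and 100% = S159A mutant with DMSO.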 To be noted: purified mABHD4, FP-Rh probe fluorescence polarization; at 8.92 µM; hits give high values. Put shortly: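 assay system = mABHD4 protein | compound dosing = single nominal dose of 8.92 µM, 0.89% DMSO final | read-out basis = percent inhibition of probe binding, normalized to plate controls | schedule = Enzyme–compound pre-incubation 45 min, then probe 60 min, both 25 °C | detection = fluorescence polarization, excitation 525 nm, emission 598 nm, BODIPY TMR filters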
For the compound `Clc1ccc([C@@H]2CC3CCC2N3)cn1` (stereo not given in full), the inhibition was 7.57%.

In the case of `CC12CN3CC(C)(CN(C1)C3c1cccs1)C2` (stereo not given), the inhibition was 2.23%.

With `COc1cc(-n2c(=S)[nH]c3ccc(C)cc3c2=O)c(Cl)cc1Cl`, the inhibition was 36.9% (active).

Take `O=c1c2ccccc2[nH]c(=S)n1-c1cccc(Cl)c1`: the inhibition was 6.67%.

On to `C/C=C/CC1(CC)C(=O)NC(=S)NC1=O`, for which the inhibition was 5.1%.

In the case of `CCOc1cccc(=NC2CCCCC2)c2c(C)[nH]c(C)c12`, the inhibition is 34.4% (active).

With `CCOc1ccc(-c2cc(C)[n+](CCN(CC)CC)c(-c3ccc(OCC)cc3)c2)cc1`, the inhibition is 5.92%.

Consider `COc1ccc(NC(=O)N2CCC3(CC2)OCCO3)c(OC)c1`, for which the inhibition is 2.18%.

Turning to `CO[C@H]([C@H](C)/C=C/N(C)C=O)[C@@H](C)C(=O)CC[C@H](C)[C@H](O)[C@H](C)[C@H]1OC(=O)/C=C/C(C)=C/[C@H](O)[C@H](OC)C[C@@H]2C=CC[C@@H](C[C@H](OC)[C@@]3(CO3)[C@@H](OC)C[C@@H](OC)[C@@H]1C)O2`, the inhibition is -6.78%.

Consider `c1ccc(C2NCc3ccccc3-n3cccc32)cc1` (stereo not given), for which the inhibition is 6.15%.

The inhibition is the relative decrease from the control value, in per cent.
